Laboratory results from ChEMBL document CHEMBL1177846, “Benzylidene/2-chlorobenzylidene hydrazides: synthesis, antimicrobial activity, QSAR studies and antiviral evaluation” (Eur J Med Chem, 2010).
Values after ≈ are worked out from the molar mass of the structure shown. Active and inactive are the calls of the source. The rule behind the calls is not given here.

How the values were obtained:
Human alphaherpesvirus 1 [1] = test: Antiviral activity against Herpes simplex virus 1 KOS infected in human HEL cells assessed as inhibition of virus-induced cytopathic effect after 3 days by MTS assay; assay type: functional, organism-based
Method in brief: (§1)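 Confluent cell monolayers were infected with 100 CCID50 of virus and allowed 2 h adsorption at 37 °C. Virus was then removed and serial compound dilutions were added. Cultures were incubated at 37 °C for 3 days, until CPE was complete in the untreated virus control. EC50 was the concentration giving 50% inhibition of virus-induced CPE, by visual score or by MTS formazan cell viability.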

Influenza A virus [2] = test: Antiviral activity against influenza A virus H3N2 infected in MDCK cells assessed as inhibition of virus-induced cytopathic effect after 3 days by MTS assay; assay type: functional, organism-based; method in brief: as §1
HeLa = test: (§2) Cytotoxicity against human HeLa cells after 3 days by MTS assay; assay type: cell-based; details: hela, 72 h
Method in brief: (§3)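 Uninfected HeLa cells were run in parallel with the antiviral assay and exposed to serial compound dilutions. CC50 is the 50% cytotoxic concentration from colorimetric formazan-based MTS cell viability.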

[3] = as §2; assay type: cell-based; details: HeLa cells; method in brief: as §3
Candida albicans = test: Antifungal activity against Candida albicans after 48 hrs by serial dilution method; assay type: functional
Method in brief: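 Serial compound dilutions in Sabouraud dextrose broth (tube dilution), incubated 37 °C for 48 h. MIC was read as the lowest concentration with no growth.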

[4] = test system: Vesicular stomatitis virus; test: Antiviral activity against VSV infected in human HeLa cells assessed as inhibition of virus-induced cytopathic effect after 3 days by MTS assay; assay type: functional, organism-based; details: 72 h; method in brief: as §1
Bacillus subtilis = test: Antibacterial activity against Bacillus subtilis after 24 hrs by serial dilution method; assay type: functional
[5] = test system: Respiratory syncytial virus; test: Antiviral activity against RSV infected in human HeLa cells assessed as inhibition of virus-induced cytopathic effect after 3 days by MTS assay; assay type: functional, organism-based; details: 72 h; method in brief: as §1
[6] = test system: Vesicular stomatitis virus; test: Antiviral activity against VSV infected in human HEL cells assessed as inhibition of virus-induced cytopathic effect after 3 days by MTS assay; assay type: functional, organism-based; method in brief: as §1
Human alphaherpesvirus 1 [7] = test: Antiviral activity against acyclovir-resistant […] kinase-deficient HSV1 KOS infected in human HEL cells assessed as inhibition of virus-induced cytopathic effect after 3 days by MTS assay; assay type: functional, organism-based; method in brief: as §1
Human alphaherpesvirus 2 = test: Antiviral activity against Herpes simplex virus 2 G infected in human HEL cells assessed as inhibition of virus-induced cytopathic effect after 3 days by MTS assay; assay type: functional, organism-based; details: strain G; method in brief: as §1
Coxsackievirus B4 [8] = test: Antiviral activity against Coxsackie virus B4 infected in human HeLa cells assessed as inhibition of virus-induced cytopathic effect after 3 days by MTS assay; assay type: functional, organism-based; details: Enterovirus B, 72 h; method in brief: as §1
Human respirovirus 3 = test: Antiviral activity against Parainfluenza 3 virus infected in african green monkey Vero cells assessed as inhibition of virus-induced cytopathic effect after 3 days by MTS assay; assay type: functional, organism-based; method in brief: as §1
Coxsackievirus B4 [9] = test: Antiviral activity against Coxsackie virus B4 infected in african green monkey Vero cells assessed as inhibition of virus-induced cytopathic effect after 3 days by MTS assay; assay type: functional, organism-based; method in brief: as §1
Vaccinia virus = test: Antiviral activity against Vaccinia virus infected in human HEL cells assessed as inhibition of virus-induced cytopathic effect after 3 days by MTS assay; assay type: functional, organism-based; details: Orthopoxvirus vaccinia; method in brief: as §1
Escherichia coli = test: Antibacterial activity against Escherichia coli after 24 hrs by serial dilution method; assay type: functional
Sindbis virus = test: Antiviral activity against Simbidis virus infected in african green monkey Vero cells assessed as inhibition of virus-induced cytopathic effect after 3 days by MTS assay; assay type: functional, organism-based; method in brief: as §1
Influenza A virus [10] = test: Antiviral activity against influenza A virus H1N1 infected in MDCK cells assessed as inhibition of virus-induced cytopathic effect after 3 days by MTS assay; assay type: functional, organism-based; method in brief: as §1
Punta Toro virus = test: Antiviral activity against Punta toro virus infected in african green monkey Vero cells assessed as inhibition of virus-induced cytopathic effect after 3 days by MTS assay; assay type: functional, organism-based; method in brief: as §1
Felid alphaherpesvirus 1 = test: Antiviral activity against Feline herpesvirus 1 infected in […] cells assessed as inhibition of virus-induced cytopathic effect after 3 days by MTS assay; assay type: functional, organism-based; method in brief: as §1
Staphylococcus aureus = test: Antibacterial activity against Staphylococcus aureus after 24 hrs by serial dilution method; assay type: functional
Influenza B virus = test: Antiviral activity against influenza B virus infected in MDCK cells assessed as inhibition of virus-induced cytopathic effect after 3 days by MTS assay; assay type: functional, organism-based; method in brief: as §1
Aspergillus niger = test: Antifungal activity against Aspergillus niger after 7 days by serial dilution method; assay type: functional
Feline coronavirus = test: Antiviral activity against Feline caronavirus infected in […] cells assessed as inhibition of virus-induced cytopathic effect after 3 days by MTS assay; assay type: functional, organism-based; method in brief: as §1
[11] = test system: Mammalian orthoreovirus 1; test: Antiviral activity against Reovirus 1 infected in african green monkey Vero cells assessed as inhibition of virus-induced cytopathic effect after 3 days by MTS assay; assay type: functional, organism-based; method in brief: as §1

In the case of `COc1cc(OC)cc(C(=O)N/N=C/c2ccccc2Cl)c1`, the inhibition (Human alphaherpesvirus 1 [1]) is reported as “inactive”, the inhibition (Influenza A virus [2]) is reported as “inactive” and the CC50 (HeLa) is reported as 64 µg/mL (≈ 201 µM). For the same compound, the MCC at 72 h [3] was 100 µg/mL, the “-logMIC” value (Candida albicans) was 2.01 and the MFC (Candida albicans) was 0.019 uM/ml. The EC50 [4] was 13.2 µg/mL (≈ 41.4 µM), the MBC (Bacillus subtilis) was 0.039 uM/ml and the EC50 [5] was over 20 µg/mL. For the same compound, the inhibition [6] was “inactive”, the inhibition (Human alphaherpesvirus 1 [7]) was “inactive” and the inhibition (Human alphaherpesvirus 2) was “inactive”. For the same compound, the EC50 (Coxsackievirus B4 [8]) was over 20 µg/mL, the inhibition (Human respirovirus 3) was “inactive” and the inhibition (Coxsackievirus B4 [9]) was “inactive”. For the same compound, the inhibition (Vaccinia virus) was “inactive”, the MBC (Escherichia coli) was over 0.157 uM/ml and the inhibition (Sindbis virus) was “inactive”. For the same compound, the inhibition (Influenza A virus [10]) was “inactive”, the inhibition (Punta Toro virus) was “inactive” and the inhibition (Felid alphaherpesvirus 1) was “inactive”. The MBC (Staphylococcus aureus) was over 0.157 uM/ml, the inhibition (Influenza B virus) was “inactive” and the “-logMIC” value (Aspergillus niger) was 1.56. For the same compound, the MFC (Aspergillus niger) was over 0.157 uM/ml, the inhibition (Feline coronavirus) was “inactive” and the inhibition [11] was “inactive”.
For `COc1cc(OC)cc(C(=O)N/N=C/c2ccccc2)c1`, the inhibition (Human alphaherpesvirus 1 [1]) was “inactive”, the inhibition (Influenza A virus [2]) was “inactive” and the CC50 (HeLa) was 61.2 µg/mL (≈ 215 µM). The MCC at 72 h [3] was 100 µg/mL, the MFC (Candida albicans) was 0.011 uM/ml and the EC50 [4] was 6.5 µg/mL (≈ 22.9 µM). For the same compound, the MBC (Bacillus subtilis) was 0.044 uM/ml, the EC50 [5] was over 20 µg/mL and the inhibition [6] was “inactive”. The inhibition (Human alphaherpesvirus 1 [7]) was “inactive”, the inhibition (Human alphaherpesvirus 2) was “inactive” and the EC50 (Coxsackievirus B4 [8]) was over 20 µg/mL. The inhibition (Human respirovirus 3) was “inactive”, the inhibition (Coxsackievirus B4 [9]) was “inactive” and the inhibition (Vaccinia virus) was “inactive”. The MBC (Escherichia coli) was 0.177 uM/ml, the inhibition (Sindbis virus) was “inactive” and the inhibition (Influenza A virus [10]) was “inactive”. The inhibition (Punta Toro virus) was “inactive”, the inhibition (Felid alphaherpesvirus 1) was “inactive” and the MBC (Staphylococcus aureus) was 0.088 uM/ml. For the same compound, the inhibition (Influenza B virus) was “inactive”, the “-logMIC” value (Aspergillus niger) was 1.66 and the MFC (Aspergillus niger) was 0.022 uM/ml. The inhibition (Feline coronavirus) was “inactive” and the inhibition [11] was “inactive”.
